Measured values: ChEMBL document CHEMBL3758120, “Synthesis and Mechanism Studies of 1,3-Benzoazolyl Substituted Pyrrolo[2,3-b]pyrazine Derivatives as Nonintercalative Topoisomerase II Catalytic Inhibitors” (J Med Chem, 2016)
pIC50: −log10 of the molar value. Calls of active or inactive are those of the source. The rule behind the calls is not given here.

Columns and labels:
[1] = target: T1, DNA topoisomerase 1 (Homo sapiens) (UniProt P11387); settings: 0.6 to 5 uM
T1 sequence (whole entry): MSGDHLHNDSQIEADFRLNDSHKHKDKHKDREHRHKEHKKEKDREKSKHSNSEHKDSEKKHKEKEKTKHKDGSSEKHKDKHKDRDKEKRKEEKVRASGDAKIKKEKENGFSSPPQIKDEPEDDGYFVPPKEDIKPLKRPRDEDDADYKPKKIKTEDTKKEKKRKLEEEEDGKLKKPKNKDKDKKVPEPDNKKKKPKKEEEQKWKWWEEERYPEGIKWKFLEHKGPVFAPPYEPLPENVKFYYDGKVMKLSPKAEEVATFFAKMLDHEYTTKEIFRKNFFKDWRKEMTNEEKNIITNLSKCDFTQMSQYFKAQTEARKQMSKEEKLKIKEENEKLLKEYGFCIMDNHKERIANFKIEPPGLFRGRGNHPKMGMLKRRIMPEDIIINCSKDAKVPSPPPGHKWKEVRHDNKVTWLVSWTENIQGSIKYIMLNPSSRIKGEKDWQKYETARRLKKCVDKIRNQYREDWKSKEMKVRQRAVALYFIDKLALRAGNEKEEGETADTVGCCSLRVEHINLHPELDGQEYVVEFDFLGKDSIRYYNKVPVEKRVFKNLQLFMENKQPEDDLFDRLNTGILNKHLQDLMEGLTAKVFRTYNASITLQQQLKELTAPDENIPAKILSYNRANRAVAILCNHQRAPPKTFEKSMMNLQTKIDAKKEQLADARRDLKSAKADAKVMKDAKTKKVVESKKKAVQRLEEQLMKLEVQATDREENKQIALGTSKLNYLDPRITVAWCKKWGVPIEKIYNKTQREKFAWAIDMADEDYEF

[2] = Antiproliferative activity against human HL60/MX2 cells after 48 hrs by MTT assay; format: functional, cell-based; settings: HL60/MX2, 48 h
Outline: (§1)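 Cells seeded at 5000 per well and left overnight, then exposed to increasing concentrations (0-50 μM) for 48 h. […] HL-60/MX2 is a mitoxantrone-selected HL-60 derivative with reduced Topo IIα/β.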

[3] = system: A549; experiment: Antiproliferative activity against human A549 cells after 48 hrs by MTT assay; format: functional, cell-based; settings: A549, 48 h
Outline: as §1

[4] = system: K562; experiment: Antiproliferative activity against human K562 cells after 48 hrs by MTT assay; format: functional, cell-based; settings: K562, 48 h
Outline: as §1

[5] = Antiproliferative activity against human HL60 cells after 48 hrs by MTT assay; format: functional, cell-based; settings: HL-60, 48 h
Outline: as §1

[6] = system: HEK293; experiment: Cytotoxicity against HEK293 cells after 48 hrs by MTT assay; format: cell-based; settings: Homo sapiens, HEK293, 48 h
[7] = system: HL-60; experiment: Resistance index, ratio of IC50 for human HL60/MX2 cells to IC50 for HL60 cells; format: functional
Outline: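 Resistance index calculated as MTT-derived IC50 (48 h exposure, 0-50 μM, A570 readout) in HL-60/MX2 divided by IC50 in parental HL-60.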

[8] = system: Raji; experiment: Antiproliferative activity against human Raji cells after 48 hrs by MTT assay; format: functional, cell-based
Outline: as §1

[9] = target: T2, DNA topoisomerase 2-alpha (Homo sapiens, UniProt P11388); experiment: Inhibition of purified human topoisomerase 2-mediated relaxation of supercoiled pBR322 DNA at 20 uM incubated for 30 mins by agarose gel electrophoresis
Outline: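 Reactions contained 0.2 μg supercoiled pBR322 in 50 mM Tris-HCl pH 8.0, 150 mM NaCl, 10 mM MgCl2, 0.5 mM DTT, 30 μg/ml BSA, normally 2 mM ATP (1, 2 or 4 mM in ATP-competition runs). Started with 1 U human Topo II, 30 min at 37 °C, stopped with sarcosyl buffer, run on 1% agarose 1.5 h at 75 V, gel-stained and imaged under UV.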

[10] = target: T2, DNA topoisomerase 2-alpha; settings: 100 uM
[11] = Antiproliferative activity against human MDA-MB-201 cells after 48 hrs by MTT assay; format: functional, cell-based
Outline: as §1

[12] = target: T2, DNA topoisomerase 2-alpha; settings: HL-60, 10 uM
[13] = system: HeLa; experiment: Antiproliferative activity against human HeLa cells after 48 hrs by MTT assay; format: functional, cell-based
Outline: as §1

T2 sequence (P11388 whole entry): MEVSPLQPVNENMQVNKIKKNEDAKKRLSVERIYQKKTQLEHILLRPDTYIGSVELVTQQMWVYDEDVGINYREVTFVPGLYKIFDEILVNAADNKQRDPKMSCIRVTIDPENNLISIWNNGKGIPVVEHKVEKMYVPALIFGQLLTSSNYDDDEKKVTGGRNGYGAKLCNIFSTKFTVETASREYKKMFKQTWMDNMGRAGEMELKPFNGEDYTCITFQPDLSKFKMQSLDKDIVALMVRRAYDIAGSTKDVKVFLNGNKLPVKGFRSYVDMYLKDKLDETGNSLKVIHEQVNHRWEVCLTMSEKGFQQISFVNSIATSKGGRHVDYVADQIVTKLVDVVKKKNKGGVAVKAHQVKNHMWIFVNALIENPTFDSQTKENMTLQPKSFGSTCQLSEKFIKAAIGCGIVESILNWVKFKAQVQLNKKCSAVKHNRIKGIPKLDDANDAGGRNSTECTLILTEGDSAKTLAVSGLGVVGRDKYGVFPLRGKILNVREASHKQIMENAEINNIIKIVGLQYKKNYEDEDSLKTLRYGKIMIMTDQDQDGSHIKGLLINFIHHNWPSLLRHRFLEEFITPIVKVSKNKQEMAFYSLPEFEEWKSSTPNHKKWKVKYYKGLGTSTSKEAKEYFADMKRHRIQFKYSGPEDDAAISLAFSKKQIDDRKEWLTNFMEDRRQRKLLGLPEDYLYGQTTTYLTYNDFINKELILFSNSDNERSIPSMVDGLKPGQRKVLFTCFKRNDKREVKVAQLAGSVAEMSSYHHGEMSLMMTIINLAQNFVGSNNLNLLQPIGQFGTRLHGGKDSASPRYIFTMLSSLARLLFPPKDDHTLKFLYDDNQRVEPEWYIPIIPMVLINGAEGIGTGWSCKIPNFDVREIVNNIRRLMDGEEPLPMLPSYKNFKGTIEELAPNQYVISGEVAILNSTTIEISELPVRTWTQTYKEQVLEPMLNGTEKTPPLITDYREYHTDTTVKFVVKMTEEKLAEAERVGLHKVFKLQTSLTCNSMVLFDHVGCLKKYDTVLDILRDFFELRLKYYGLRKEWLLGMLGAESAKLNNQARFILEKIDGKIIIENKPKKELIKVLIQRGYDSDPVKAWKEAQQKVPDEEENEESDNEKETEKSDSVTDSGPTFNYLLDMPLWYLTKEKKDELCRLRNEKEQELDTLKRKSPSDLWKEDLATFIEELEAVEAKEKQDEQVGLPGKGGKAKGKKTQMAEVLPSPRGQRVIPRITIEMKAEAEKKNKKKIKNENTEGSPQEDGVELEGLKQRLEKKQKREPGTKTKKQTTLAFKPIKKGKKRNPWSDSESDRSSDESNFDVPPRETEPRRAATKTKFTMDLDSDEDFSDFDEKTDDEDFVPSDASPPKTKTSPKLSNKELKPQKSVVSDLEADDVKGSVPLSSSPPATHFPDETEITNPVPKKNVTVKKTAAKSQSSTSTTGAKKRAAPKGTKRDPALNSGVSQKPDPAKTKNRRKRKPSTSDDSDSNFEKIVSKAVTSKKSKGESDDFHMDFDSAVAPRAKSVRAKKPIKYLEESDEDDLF

## COc1cc([C@@H]2c3cc4c(cc3[C@@H](O[C@@H]3O[C@@H]5CO[C@@H](C)O[C@H]5[C@H](O)[C@H]3O)[C@H]3COC(=O)[C@H]23)OCO4)cc(OC)c1O [ETOPOSIDE]
[1]
  inhibition: Active
[2]
  pIC50: 5.04
[3]
  pIC50: 5.17
[4]
  pIC50: 6.29
[5]
  pIC50: 6.80
[6]
  pIC50: 6.16
[7]
  Ratio IC50: 56.4
[8]
  pIC50: 5.77
[9]
  inhibition: Active
[10]
  inhibition: Active
[11]
  pIC50: 4.50
[12]
  inhibition: Active
[13]
  pIC50: 4.49
